# Measured values from different studies.
# Protocols differ between the studies behind these lines.
# CNR2: Cannabinoid receptor 2 (CNR2, Homo sapiens, UniProt P34972)
# F10: Coagulation factor X (F10, Homo sapiens, UniProt P00742)
# Ribonuclease H1: Ribonuclease H1 (Homo sapiens, UniProt O60930)
Compound,target,effect on,mode,method,notes,quantity,value
CCCCCc1ccccc1C/C=C\C/C=C\C/C=C\CCCC(=O)N[C@H](C)CO,CNR2,β-arrestin recruitment,agonist,,,EC50,436 nM
CC(C)(NC(=O)c1nn(CCCCC(F)(F)F)c2ccccc12)c1cccc(C(N)=O)c1,CNR2,ligand displacement,,radioligand,cell membranes,Ki,300 nM
O=[N+]([O-])c1ccc(O)c([N+](=O)[O-])c1,"Casein kinase I isoform alpha (CSNK1A1, Homo sapiens, UniProt P48729)",binding,,SPR,,Kd,> 50000 nM
CCOC(=O)c1ccc(OC(=O)CCCCCN=C(N)N)cc1,F10,enzyme activity,inhibitor,,,IC50,790 nM
CCCCC/C=C\[C@H](C)/C=C\C/C=C\Cc1ccccc1CCCC(=O)N[C@H](C)CO,CNR2,cAMP,agonist,,,EC50,751 nM
C[C@H](NC(=O)[C@H](CCC(N)=O)NC(=O)CCCCNC(=N)N)C(=O)N[C@@H](CCCNC(=N)N)C(=O)c1nc2ccccc2s1,F10,cell-free assay,,,,Ki,85 nM
c1cncc([C@@H]2CCCN2)c1,"Neuronal acetylcholine receptor; alpha2/beta2 (Rattus norvegicus, UniProt P12389+P12390)",cell-free assay,,radioligand,,Ki,87.1 nM
CC[C@H](C)[C@@H](C(=O)N1CCC[C@H]1c1nccs1)N(C)C(=O)[C@H](CC(C)C)N(C)C(=O)[C@H](Cc1ccc(OC)cc1)N(C)C(=O)/C=C(\C)OC,CNR2,β-arrestin recruitment,antagonist,,,IC50,17700 nM
CCCCC/C=C\C/C=C\C/C=C\Cc1ccccc1CCCC(=O)N[C@H](C)CO,CNR2,β-arrestin recruitment,agonist,,,EC50,14.7 nM
CCOC(=O)N[C@@H](CCCNC(=N)N)C(=O)N[C@@H](CCC(N)=O)C(=O)N[C@@H](Cc1ccccc1)C(=O)N[C@@H](CCCNC(=N)N)C(=O)c1nc2ccccc2s1,F10,cell-free assay,,,,Ki,15 nM
CC(C)(NC(=O)c1nn(CC2CCCC2)c2ccccc12)c1cccc(C(N)=O)c1,CNR2,ligand displacement,,radioligand,cell membranes,Ki,110 nM
O=C1Cc2cc(-c3ccco3)ccc2C(=O)N1O,Ribonuclease H1,enzyme activity,inhibitor,,,IC50,2390 nM
CCCCC/C=C\[C@H](C)/C=C\C/C=C\Cc1ccccc1CCCC(=O)OC(CO)CO,CNR2,β-arrestin recruitment,agonist,,,EC50,4180 nM
CCCCCn1nc(C(=O)NC(C)(C)c2cccc(C(N)=O)c2)c2ccccc21,CNR2,ligand displacement,,radioligand,cell membranes,Ki,250 nM
O=c1c(-c2ccccc2)c(O)c2cc(-c3cccc(-c4ccccc4)c3)cnc2n1O,Ribonuclease H1,enzyme activity,inhibitor,,,IC50,> 10000 nM
COc1ccc(CCCCC(=O)C(F)(F)C(F)(F)F)cc1,"85/88 kDa calcium-independent phospholipase A2 (PLA2G6, Homo sapiens, UniProt O60733)",enzyme activity,inhibitor,,,IC50,170 nM
